Where only a bound is given, the exact number is not on record here.

As usually defined, the ED50 is the dose at which the effect has come halfway, by size or by number of responders. The inhibition in vivo is how much of the control response was suppressed.

Assay [1] deals with Canis familiaris. Kind of assay: Bronchodilatory activity in anesthetized dog assessed as inhibition of pilocarpine-induced bronchospasms at 0.016 to 0.032 ug/kg administered through aerosol 15 mins post challenge measured up to 1 hr. The format is functional, Canis lupus familiaris. A digest of the protocol: (§1)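 In anesthetized dogs, a long-lasting bronchospasm was induced by pilocarpine, 400 µg/kg injection then 4 µg/kg/min perfusion, requiring an airway resistance increase of at least 200–300% over resting. After a 15-min control period, the compound was delivered by ultrasonic aerosol. Inhibition of bronchoconstriction was followed for the 1-h experiment.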

In assay [2] the test system is Cavia porcellus. Kind of assay: Bronchodilator activity in iv dosed Hartley guinea pig assessed as inhibition of acetylcholine-induced bronchoconstriction administered 2 mins post acetylcholine challenge as 3 to 4 doses in 15 mins interval. The format is functional. Particulars: for ED50: Cavia porcellus, Hartley, iv. The essentials: (§2)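 Guinea pigs under urethane anesthesia, gallamine-paralyzed and artificially ventilated (60 strokes/min). Bronchospasm was evoked by iv acetylcholine (40–150), histamine (5.6–22.5) or serotonin (7.5–30 μg/kg), giving a 20–50 cm water rise in tracheal pressure, every 5 min. Three or four log-spaced iv doses (esters in 10% aqueous ethanol) were given at 15-min intervals, with ≥4 animals per spasmogen. ED50 (–50% variation of the first spasm) came from a semilog regression; if never reached, ED50 > maximal dose.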

The test system of assay [3] is Cavia porcellus. Kind of assay: Bronchodilator activity in iv dosed Hartley guinea pig assessed as inhibition of serotonin-induced bronchoconstriction administered 2 mins post serotonin challenge as 3 to 4 doses in 15 mins interval. The format is functional. The essentials: as §2
The test system of assay [4] is Cavia porcellus. Put plainly: Bronchodilator activity in iv dosed Hartley guinea pig assessed as inhibition of histamine-induced bronchoconstriction administered 2 mins post histamine challenge as 3 to 4 doses in 15 mins interval. The format is functional. The essentials:
as §2

The subject of assay [5] is Canis familiaris. Put plainly: Bronchodilatory activity in anesthetized dog assessed as inhibition of pilocarpine-induced bronchospasms compound administered through aerosol 15 mins post challenge measured up to 1 hr. The format is functional. Particulars: Canis lupus familiaris, inhaled or nasal. A digest of the protocol:
as §1

Assay [6] deals with Cavia porcellus. Kind of assay: Bronchodilator activity in Hartley guinea pig assessed as inhibition of acetylcholine-induced bronchoconstriction at 3.2 mg/kg, iv administered 2 mins post acetylcholine challenge as 3 to 4 doses in 15 mins interval. The assay is classed as functional. The essentials:
(§3)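 Urethane (1.5 g/kg ip) anesthetized, gallamine-curarized, ventilated guinea pigs. Spasms were induced by 12-s iv jugular injections every 5 min to raise tracheal pressure 20–50 cm water: acetylcholine 40–150, histamine 5.6–22.5, or serotonin 7.5–30 μg/kg. The drug was given iv over 1 min, 2 min after three stable control spasms. Salts were given as such and esters in 10% aqueous ethanol. Spasm amplitude was expressed as percent variation vs control, with ≥4 animals per spasmogen.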

Assay [7] has as its system Cavia porcellus. Put plainly: Bronchodilator activity in Hartley guinea pig assessed as inhibition of serotonin-induced bronchoconstriction at 3.2 mg/kg, iv administered 2 mins post serotonin challenge as 3 to 4 doses in 15 mins interval. The assay is classed as functional. The essentials:
as §3

Assay [8] relates to Cavia porcellus. Put plainly: Bronchodilator activity in Hartley guinea pig assessed as inhibition of histamine-induced bronchoconstriction at 3.2 mg/kg, iv administered 2 mins post histamine challenge as 3 to 4 doses in 15 mins interval. The assay is classed as functional. The essentials: as §3
Assay [9] deals with Canis familiaris. Kind of assay: Bronchodilatory activity in anesthetized dog assessed as inhibition of pilocarpine-induced bronchospasms at 16 to 32 ug/kg administered through aerosol 15 mins post challenge measured up to 1 hr. The assay is classed as functional, Canis lupus familiaris. The essentials:
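Anesthetized dogs receive a pilocarpine injection of 400 µg/kg, followed by a pilocarpine perfusion of 4 µg/kg/min, to produce a long-acting bronchospasm. Airway resistance must rise to at least 200-300% of the resting value. After a 15-min control period, compound is given by ultrasonic aerosol. Read-out is percent inhibition of the pilocarpine bronchoconstriction, followed over the 1 h experiment.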

On to `CCCCCC(O)/C=C/C1C(O)CC(=O)C1CCCCCCC(=O)O` (stereo unspecified), for which the “inhibition (INH)” value in the assay with Canis familiaris [1] came out at 70%.
For `CCCCC(C)(C)[C@H](O)/C=C/C1CCC(=O)[C@@H]1CCCCCCC(=O)O` (mixture of isomers), the ED50 in the assay on Cavia porcellus [2] worked out at 0.0429 mg/kg; with Cavia porcellus [3] it was 0.0259 mg/kg; with Cavia porcellus [4], 0.00417 mg/kg.
In the case of `CCCCC[C@](C)(O)/C=C/C1CCC(=O)[C@@H]1CCCCCCC(=O)O` (mixture of isomers), the MED50 with Cavia porcellus [2] is 0.0032 mg/kg. Moreover, the ED50 in the assay with Cavia porcellus [3] worked out at 0.00699 mg/kg; in the assay with Cavia porcellus [4] it was 0.00424 mg/kg.
As for `CCCCC[C@H](O)/C=C/C1CCC(=O)[C@@H]1CCCCSCC(=O)O` (mixture of isomers), the ED50 with Canis familiaris [5] was found to be 0.0016 mg/kg; with Cavia porcellus [2], 0.00514 mg/kg; with Cavia porcellus [3], 0.00129 mg/kg; in the assay with Cavia porcellus [4], 0.00507 mg/kg.
In the case of `CCCCC[C@@H](O)/C=C/C1CCC(=O)[C@@H]1CCCCSCC(=O)O` (mixture of isomers), the MED50 in the assay on Cavia porcellus [2] stood at 0.2 mg/kg. Also, the ED50 is 0.0233 mg/kg in the assay with Cavia porcellus [3] and 0.0113 mg/kg with Cavia porcellus [4].
On to `CCCCC[C@](C)(O)/C=C/C1CCC(=O)[C@@H]1CCCCSCC(=O)O` (mixture of isomers), for which the ED50 was determined as 0.0193 mg/kg in the assay with Cavia porcellus [2], 0.0054 mg/kg in the assay on Cavia porcellus [3] and 0.00185 mg/kg in the assay on Cavia porcellus [4].
On to `CCCCC(C)(C)[C@H](O)/C=C/C1CCC(=O)[C@@H]1CCCCSCC(=O)O` (mixture of isomers), for which the ED50 in the assay on Cavia porcellus [2] is 0.604 mg/kg; in the assay on Cavia porcellus [3], 0.0523 mg/kg; in the assay on Cavia porcellus [4], 0.0242 mg/kg.
As for `CCCCC(C)(C)[C@@H](O)/C=C/C1CCC(=O)[C@@H]1CCCCSCC(=O)O` (mixture of isomers), the ED50 in the assay with Cavia porcellus [3] was determined as 0.032 mg/kg; with Cavia porcellus [4] it was 0.324 mg/kg.
On to `CCCCC[C@H](O)/C=C/C1CCC(=O)[C@@H]1CCCSCC(=O)O` (mixture of isomers), for which the inhibition in vivo at 3.2 mg/kg in the assay with Cavia porcellus [6], in the assay on Cavia porcellus [7] and in the assay on Cavia porcellus [8] was below 50% each time.
Regarding `CCCCC[C@](C)(O)/C=C/C1CCC(=O)[C@@H]1CCCSCC(=O)O` (mixture of isomers), the inhibition in vivo at 3.2 mg/kg with Cavia porcellus [6] and with Cavia porcellus [7] was below 50% in each case. The ED50 with Cavia porcellus [4] was determined as 2.99 mg/kg.
Turning to `CCCCC[C@H](O)/C=C/C1CCC(=O)[C@@H]1CCCCCSCC(=O)O` (mixture of isomers), the inhibition in vivo at 3.2 mg/kg in the assay on Cavia porcellus [6], with Cavia porcellus [7] and in the assay with Cavia porcellus [8] was below 50% in each case.
With `CCCCC[C@@H](O)/C=C/C1CCC(=O)[C@@H]1CCCCCSCC(=O)O` (mixture of isomers), the inhibition in vivo at 3.2 mg/kg in the assay on Cavia porcellus [6], in the assay with Cavia porcellus [7] and in the assay on Cavia porcellus [8] was below 50% throughout.
With `CCCCC(C)(C)[C@H](O)/C=C/C1CCC(=O)[C@@H]1CCCCCSCC(=O)O` (mixture of isomers), the inhibition in vivo at 3.2 mg/kg in the assay with Cavia porcellus [6], in the assay on Cavia porcellus [7] and with Cavia porcellus [8] was below 50% each time.
Turning to `CCCCC[C@H](O)/C=C/C1CCC(=O)C1CCCCCCC(=O)O` (mixture of isomers), the ED50 in the assay with Cavia porcellus [2] is 0.032 mg/kg; in the assay with Cavia porcellus [3], 0.000397 mg/kg; with Cavia porcellus [4] it was 0.0034 mg/kg.
On to `CC(C)NC[C@H](O)c1ccc(O)c(O)c1` [LEVISOPRENALINE], for which the “inhibition (INH)” value in the assay with Canis familiaris [9] is on record as 80%.

(Values after ChEMBL document CHEMBL3272138, “Prostaglandins and congeners. 16. Synthesis and bronchodilator activity of dl-11-doexy-3-thiaprostaglandins” (1977).)
